Measured values as given in ChEMBL document CHEMBL1156563, “Synthesis and antiproliferative evaluation of amide-containing flavone and isoflavone derivatives” (Bioorg Med Chem, 2008).
Each block holds one compound with its values, some of them ahead of it.

Columns and labels:
[1] = Antiproliferative activity against human NPC-TW01 cells after 72 hrs by MTT assay; format: functional; settings: NPC-TW01, 72 h
How it was run: (§1)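 Cells were exposed to a range of concentrations for 72 h. Compounds came from 20 mM stocks in 100% DMSO. Cells were then given MEM with 0.4 mg/mL MTT for 2 h, and formazan was read at 570 nm. GI50 was taken from percentage conversion relative to mock-treated controls and reported as mean SD of three independent experiments.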

NCI-H661 = experiment: Antiproliferative activity against human NCI-H661 cells after 72 hrs by MTT assay; format: functional; settings: NCI-H661, 72 h; how it was run: as §1
MT2 = experiment: Antiproliferative activity against human MT2 cells after 72 hrs by MTT assay; format: functional; settings: MT2, 72 h; how it was run: as §1
[2] = Cell cycle arrest in human NPC-TW01 cells assessed as accumulation at G2/M phase at 60 uM after 96 hrs by flow cytometry; format: functional, cell-based
How it was run: (§2)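 Time course in exponentially growing cells at two concentrations, sampled at the indicated times. Controls were kept in complete medium with 0.3% DMSO for the same periods. Cells were fixed, RNase-treated and stained. DNA content was read on a FACScan flow cytometer, and the percentage of cells in sub-G1, G0/G1, S and G2/M was determined.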

[3] = Cell cycle arrest in human NPC-TW01 cells assessed as accumulation at G0/G1 phase at 60 uM after 72 hrs by flow cytometry; format: functional, cell-based; how it was run: as §2
[4] = Cell cycle arrest in human NPC-TW01 cells assessed as accumulation at G0/G1 phase at 30 uM after 96 hrs by flow cytometry; format: functional, cell-based; how it was run: as §2
[5] = Cell cycle arrest in human NPC-TW01 cells assessed as accumulation at sub-G1 phase at 30 uM after 24 hrs by flow cytometry; format: functional, cell-based; how it was run: as §2
[6] = Cell cycle arrest in human NPC-TW01 cells assessed as accumulation at G0/G1 phase at 60 uM after 24 hrs by flow cytometry; format: functional, cell-based; how it was run: as §2
[7] = Cell cycle arrest in human NPC-TW01 cells assessed as accumulation at G2/M phase at 60 uM after 72 hrs by flow cytometry; format: functional, cell-based; how it was run: as §2
[8] = Cell cycle arrest in human NPC-TW01 cells assessed as accumulation at S phase at 60 uM after 24 hrs by flow cytometry; format: functional, cell-based; how it was run: as §2
[9] = Cell cycle arrest in human NPC-TW01 cells assessed as accumulation at sub-G1 phase at 30 uM after 96 hrs by flow cytometry; format: functional, cell-based; how it was run: as §2
[10] = Cell cycle arrest in human NPC-TW01 cells assessed as accumulation at G2/M phase at 60 uM after 48 hrs by flow cytometry; format: functional, cell-based; how it was run: as §2
[11] = Cell cycle arrest in human NPC-TW01 cells assessed as accumulation at sub-G1 phase at 10.5 uM after 72 hrs by flow cytometry; format: functional, cell-based
How it was run: (§3)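 Exponentially growing cells were treated for 72 h. Controls received complete medium with 0.5% DMSO for 72 h. Cells were fixed, incubated with RNase and stained. DNA content was measured on a FACScan flow cytometer, and the percentage of cells in each cell-cycle phase was determined.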

[12] = Cell cycle arrest in human NPC-TW01 cells assessed as accumulation at S phase at 30 uM after 48 hrs by flow cytometry; format: functional, cell-based; how it was run: as §2
[13] = Cell cycle arrest in human NPC-TW01 cells assessed as accumulation at S phase at 60 uM after 72 hrs by flow cytometry; format: functional, cell-based; how it was run: as §2
[14] = Cell cycle arrest in human NPC-TW01 cells assessed as accumulation at S phase at 10.5 uM after 72 hrs by flow cytometry; format: functional, cell-based; how it was run: as §3
[15] = Cell cycle arrest in human NPC-TW01 cells assessed as accumulation at sub-G1 phase at 30 uM after 48 hrs by flow cytometry; format: functional, cell-based; how it was run: as §2
[16] = Cell cycle arrest in human NPC-TW01 cells assessed as accumulation at S phase at 60 uM after 48 hrs by flow cytometry; format: functional, cell-based; how it was run: as §2
[17] = Cell cycle arrest in human NPC-TW01 cells assessed as accumulation at sub-G1 phase at 60 uM after 24 hrs by flow cytometry; format: functional, cell-based; how it was run: as §2
[18] = Cell cycle arrest in human NPC-TW01 cells assessed as accumulation at G0/G1 phase at 30 uM after 48 hrs by flow cytometry; format: functional, cell-based; how it was run: as §2
[19] = Cell cycle arrest in human NPC-TW01 cells assessed as accumulation at sub-G1 phase at 60 uM after 96 hrs by flow cytometry; format: functional, cell-based; how it was run: as §2
[20] = Cell cycle arrest in human NPC-TW01 cells assessed as accumulation at S phase at 60 uM after 96 hrs by flow cytometry; format: functional, cell-based; how it was run: as §2
[21] = Cell cycle arrest in human NPC-TW01 cells assessed as accumulation at G0/G1 phase at 60 uM after 96 hrs by flow cytometry; format: functional, cell-based; how it was run: as §2
[22] = Cell cycle arrest in human NPC-TW01 cells assessed as accumulation at S phase at 30 uM after 24 hrs by flow cytometry; format: functional, cell-based; how it was run: as §2
[23] = Cell cycle arrest in human NPC-TW01 cells assessed as accumulation at G0/G1 phase at 30 uM after 72 hrs by flow cytometry; format: functional, cell-based; how it was run: as §2
[24] = Cell cycle arrest in human NPC-TW01 cells assessed as accumulation at G2/M phase at 30 uM after 24 hrs by flow cytometry; format: functional, cell-based; how it was run: as §2
[25] = Cell cycle arrest in human NPC-TW01 cells assessed as accumulation at S phase at 30 uM after 72 hrs by flow cytometry; format: functional, cell-based; how it was run: as §2
[26] = Cell cycle arrest in human NPC-TW01 cells assessed as accumulation at G0/G1 phase at 30 uM after 24 hrs by flow cytometry; format: functional, cell-based; how it was run: as §2
[27] = Cell cycle arrest in human NPC-TW01 cells assessed as accumulation at G2/M phase at 10.5 uM after 72 hrs by flow cytometry; format: functional, cell-based; how it was run: as §3
[28] = Cell cycle arrest in human NPC-TW01 cells assessed as accumulation at sub-G1 phase at 30 uM after 72 hrs by flow cytometry; format: functional, cell-based; how it was run: as §2
[29] = Cell cycle arrest in human NPC-TW01 cells assessed as accumulation at G2/M phase at 60 uM after 24 hrs by flow cytometry; format: functional, cell-based; how it was run: as §2
[30] = Cell cycle arrest in human NPC-TW01 cells assessed as accumulation at G2/M phase at 30 uM after 96 hrs by flow cytometry; format: functional, cell-based; how it was run: as §2
[31] = Cell cycle arrest in human NPC-TW01 cells assessed as accumulation at G2/M phase at 30 uM after 48 hrs by flow cytometry; format: functional, cell-based; how it was run: as §2
[32] = Cell cycle arrest in human NPC-TW01 cells assessed as accumulation at sub-G1 phase at 60 uM after 48 hrs by flow cytometry; format: functional, cell-based; how it was run: as §2
[33] = Cell cycle arrest in human NPC-TW01 cells assessed as accumulation at G2/M phase at 30 uM after 72 hrs by flow cytometry; format: functional, cell-based; how it was run: as §2
[34] = Cell cycle arrest in human NPC-TW01 cells assessed as accumulation at G0/G1 phase at 60 uM after 48 hrs by flow cytometry; format: functional, cell-based; how it was run: as §2
[35] = Cell cycle arrest in human NPC-TW01 cells assessed as accumulation at S phase at 30 uM after 96 hrs by flow cytometry; format: functional, cell-based; how it was run: as §2
[36] = Cell cycle arrest in human NPC-TW01 cells assessed as accumulation at sub-G1 phase at 60 uM after 72 hrs by flow cytometry; format: functional, cell-based; how it was run: as §2
[37] = Cell cycle arrest in human NPC-TW01 cells assessed as accumulation at sub-G1 phase at 48.0 uM after 72 hrs by flow cytometry; format: functional, cell-based; how it was run: as §3
[38] = Cell cycle arrest in human NPC-TW01 cells assessed as accumulation at S phase at 48.0 uM after 72 hrs by flow cytometry; format: functional, cell-based; how it was run: as §3
[39] = Cell cycle arrest in human NPC-TW01 cells assessed as accumulation at G2/M phase at 48.0 uM after 72 hrs by flow cytometry; format: functional, cell-based; how it was run: as §3
[40] = Cell cycle arrest in human NPC-TW01 cells assessed as accumulation at G0/G1 phase at 48.0 uM after 72 hrs by flow cytometry; format: functional, cell-based; how it was run: as §3

Compound: O=C(COc1c(-c2ccccc2)oc2ccccc2c1=O)Nc1ccc(F)cc1
GI50 [1]: 9.5 µM | GI50 (NCI-H661): > 10 µM | GI50 (MT2): > 10 µM

Compound: O=C(COc1ccc2c(=O)c(-c3ccccc3)coc2c1)Nc1ccc(-c2ccccc2)cc1
GI50 [1]: 1.75 µM | GI50 (NCI-H661): > 10 µM | GI50 (MT2): > 10 µM

Compound: O=C(COc1ccc2c(=O)c(-c3ccccc3)coc2c1)Nc1ccccc1
GI50 [1]: > 10 µM | GI50 (NCI-H661): > 10 µM | GI50 (MT2): > 10 µM

Compound: O=C(COc1c(-c2ccccc2)oc2ccccc2c1=O)Nc1ccccc1
GI50 [1]: > 10 µM | GI50 (NCI-H661): > 10 µM | GI50 (MT2): 6.72 µM

Compound: COc1ccc(/C(COc2ccc3oc(-c4ccccc4)cc(=O)c3c2)=N/O)cc1
Activity [37]: 1.2% | Activity [38]: 27.5% | Activity [39]: 70.8% | Activity [40]: 0.5%

Compound: O=C(COc1c(-c2ccccc2)oc2ccccc2c1=O)Nc1ccc(-c2ccccc2)cc1
GI50 [1]: > 10 µM | GI50 (NCI-H661): > 10 µM | GI50 (MT2): > 10 µM

Now from value to compound, other results behind:

GI50 (NCI-H661): 9.53 µM
Compound: COc1ccc(NC(=O)COc2ccc3c(=O)c(-c4ccccc4)coc3c2)cc1
GI50 [1]: 6.7 µM | GI50 (MT2): 4.55 µM

GI50 (NCI-H661): > 10 µM
Compound: O=C(COc1ccc2c(=O)c(-c3ccccc3)coc2c1)Nc1ccc2ccccc2c1
GI50 [1]: 1.37 µM | GI50 (MT2): 7.68 µM

GI50 (NCI-H661): 9.71 µM
Compound: O=C(COc1ccc2oc(-c3ccccc3)cc(=O)c2c1)Nc1ccc(-c2ccccc2)cc1
GI50 [1]: 0.64 µM | GI50 (MT2): > 10 µM

GI50 (NCI-H661): 1.47 µM
Compound: O=C(COc1ccc2oc(-c3ccccc3)cc(=O)c2c1)Nc1ccc(F)cc1
Activity [2]: 7.78% | GI50 [1]: 0.74 µM | Activity [3]: 73.7% | Activity [4]: 70.7% | Activity [5]: 3.45% | Activity [6]: 51.5% | Activity [7]: 6.64% | Activity [8]: 26.4% | Activity [9]: 5.62% | Activity [10]: 10.5% | Activity [11]: 4% | Activity [12]: 24.2% | Activity [13]: 15.7% | Activity [14]: 13.6% | Activity [15]: 2.59% | Activity [16]: 18.4% | Activity [17]: 2.27% | Activity [18]: 59.8% | Activity [19]: 12.7% | Activity [20]: 12.8% | Activity [21]: 66.7% | Activity [22]: 27.6% | Activity [23]: 71% | Activity [24]: 17% | Activity [25]: 14.7% | Activity [26]: 52% | Activity [27]: 5.2% | Activity [28]: 4.79% | Activity [29]: 19.8% | Activity [30]: 8.6% | Activity [31]: 13.4% | Activity [32]: 2.87% | Activity [33]: 9.47% | Activity [34]: 68.3% | GI50 (MT2): 0.47 µM | Activity [35]: 15.1% | Activity [36]: 4.5%

GI50 (NCI-H661): 6.71 µM
Compound: O=C(COc1ccc2oc(-c3ccccc3)cc(=O)c2c1)Nc1ccc2ccccc2c1
GI50 [1]: 6.75 µM | GI50 (MT2): > 10 µM
